From ChEMBL document CHEMBL4732044, “Discovery of a promising agent IQZ23 for the treatment of obesity and related metabolic disorders” (Eur J Med Chem, 2020) come the findings set out here.

Calls of active or inactive are those of the source. The calls are words filed in the database; no cut-off is given here.

A short description of data set [1]: Toxicity in ip dosed C57BL/6J mouse administered for every other days for 6 weeks. As to conditions: in vivo. The class given is organism-based. Put shortly:
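Male C57BL/6J mice (7–8 weeks) were fed an HFC diet (60% fat, 1% cholesterol) from week 1 and given 20 mg/kg i.p. every other day for 6 weeks from week 9, in saline with 10% ethanol and 10% castor oil, against a vehicle group. At the end, after a 6 h fast under ketamine/xylazine, plasma was taken for auto-analyzer ALT, AST, TBIL, ALB, BUN and creatinine, and tissues were weighed.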

Data set [2] relates to 3T3-L1. In words: Activation of AMPK pathway in mouse 3T3-L1 cells assessed as increase in PCG1alpha mRNA expression at 0.3 to 1 uM after 24 hrs by RT-qPCR analysis. The class given is cell-based. As to conditions: filed as activator, dose 0.3-1 µM.
Data set [3] is described as follows: MRT(0 to infinity) in Sprague-Dawley rat at 2 mg/kg, iv up to 24 hrs by LC-MS/MS analysis. As to conditions: in vivo. It is filed as ADME, organism-based. Put shortly:
(§1)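 Male SD rats (180–220 g, n = 3) received compound in ethanol/saline (5:95), either intravenously at 2 mg/kg or intragastrically at 5 mg/kg. Plasma was sampled at 0, 0.5, 1, 2, 4, 8, 12 and 24 h. Concentrations were measured by LC-MS/MS, and PK parameters were calculated from the concentration–time data.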

The nature of data set [4]: Apparent volume of distribution in Sprague-Dawley rat at 2 mg/kg, iv up to 24 hrs by LC-MS/MS analysis. The class given is ADME, organism-based. The settings on record: in vivo, read-out: Vz. Put shortly: as §1
Data set [5] concerns 3T3-L1. In words: Cytotoxicity against mouse 3T3-L1 cells assessed as change in LDH releasing level at 5 uM after 6 days by LDH releasing assay. It is filed as cell-based. As to conditions: 3t3-l1, 144 h, time 6 day. The essentials:
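Differentiating 3T3-L1 cells were treated at 5 µM for 6 days. Plates were centrifuged and LDH activity in the supernatant was read at 490 nm. Release was expressed as fold = (treated − blank)/(control − blank), with untreated cells as blank and vehicle-differentiated control set to 1.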

Data set [6] relates to 3T3-L1. The data set is described as follows: Lipid lowering activity in mouse 3T3-L1 cells assessed as adipogenic cocktail-induced triglyceride levels at 1 uM after 3 to 6 days by GPO-POD assay relative to control. The class given is functional. The settings on record: time 3-6 day. The essentials:
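3T3-L1 cells were differentiated (cocktail on days 0–3, insulin thereafter) with 1 µM compound present during defined windows (days 0–3, 3–6, 6–9, or 0–3/0–6/0–9). TG was measured at day 9 by GPO-POD after Triton X-100 lysis and sonication. TG was normalized to BCA protein and expressed as % of differentiated control.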

For data set [7], the system named is Mus musculus. In words: Antiobesity activity in high fat diet-induced obese C57BL/6J mouse model assessed as creatinine level at 20 mg/kg, ip administered for every other days for 6 weeks by auto-analyzer method (reference value: 14.9 +/- […]). The class given is functional. The essentials:
(§2)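 Male C57BL/6J mice (7–8 weeks) fed HFC diet (60% fat, 1% cholesterol) for up to 14 weeks. From week 9, given 20 mg/kg i.p. every other day for 6 weeks in saline with 10% ethanol and 10% castor oil, or vehicle. Body weight and food intake recorded daily. At end, mice fasted 6 h, anesthetized, and blood collected into EDTA. Plasma chemistry run on an auto-analyzer; insulin by ultra-sensitive ELISA.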

The nature of data set [8]: AUC(0 to t) in Sprague-Dawley rat at 2 mg/kg, iv up to 24 hrs by LC-MS/MS analysis. It is filed as ADME, organism-based. Also on record: route intravenous, dose 2 mg/kg, time <=24. The settings on record: in vivo. Put shortly: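 Male Sprague-Dawley rats (180-220 g, n = 3) received a single intravenous dose of 2 mg/kg in ethanol/saline (5:95). Blood was sampled at 0, 30 min, 1, 2, 4, 8, 12 and 24 h after dosing and centrifuged to plasma. Plasma drug levels were measured by LC-MS/MS, and pharmacokinetic parameters were calculated from the concentration-time data.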

Data set [9] concerns 3T3-L1. In words: Activation of AMPK pathway in adipogenic cocktail-induced mouse 3T3-L1 cells with SiRNA-induced AMPKalpha knock down assessed as decrease in C/EBPalpha protein expression at 1 uM after 24 hrs by Western blot analysis. The class given is cell-based. Put shortly:
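3T3-L1 cells at 80% density transfected with 50 nM AMPKα siRNA or negative control for 24 h. Once confluent, differentiated with adipogenic cocktail with or without compound. Protein by Western blot normalized to actin. TG measured by GPO-POD kit, normalized to BCA protein, expressed as % of control.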
Background: A western blot detects proteins with antibodies after separation by electrophoresis.

The test system of data set [10] is Mus musculus. The data set is described as follows: Antiobesity activity in high fat diet-induced obese C57BL/6J mouse model assessed as insulin level at 20 mg/kg, ip administered for every other days for 6 weeks by ELISA (reference value: 3.5 +/- 0.6 ng/ml). The class given is functional. The essentials:
as §2
Background: ELISA stands for enzyme-linked immunosorbent assay.

Data set [11] has as its system 3T3-L1. In words: Activation of AMPK pathway in adipogenic cocktail-induced mouse 3T3-L1 cells assessed as increase in AMP to ATP ratio at 0.3 to 1 uM after 24 hrs. The class given is cell-based. The settings on record: filed as activator, dose 0.3-1 µM.
The subject of data set [12] is C2C12. The data set is described as follows: Activation of AMPK pathway in mouse C2C12 cells assessed as increase in glucose uptake at 0.3 to 1 uM after 6 hrs in presence of insulin by 2-NBDG/Hoechst 33342 staining based Confocal microscopic method. The class given is cell-based. The settings on record: filed as activator, dose 0.3-1 µM. The essentials: (§3)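 C2C12 myoblasts kept in DMEM with 10% FBS and 1% penicillin/streptomycin at 37 °C under 5% CO2.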

Data set [13] has as its system C2C12. In words: Activation of AMPK pathway in mouse C2C12 cells assessed as increase in glucose uptake at 0.3 to 1 uM after 6 hrs by 2-NBDG/Hoechst 33342 staining based Confocal microscopic method. The settings on record: filed as activator, dose 0.3-1 µM. The class given is cell-based. Put shortly:
as §3

Data set [14] concerns Mus musculus. In words: Antiobesity activity in high fat diet-induced obese C57BL/6J mouse model assessed as decrease in TG level at 20 mg/kg, ip administered for every other days for 6 weeks by Oil-red O staining based assay. The class given is functional, organism-based. Put shortly:
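Male C57BL/6J mice on HFC diet, dosed 20 mg/kg i.p. every other day for 6 weeks. Tissues fixed in 4% formaldehyde, paraffin-embedded, cut into 4 µm sections and stained with H&E or Oil-red O. Six random fields per sample scored blind.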

Data set [15] relates to 3T3-L1. The data set is described as follows: Inhibition of mouse 3T3-L1 cells adipocyte differentiation assessed as reduction in adipogenic cocktail-induced C/EBPalpha protein expression at 0.3 to 1 uM after 24 hrs by Western blot analysis. It is filed as functional, cell-based. The settings on record: dose 0.3-1 µM. Put shortly:
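3T3-L1 preadipocytes were exposed to adipogenic cocktail with compound (0.3 or 1 µM) and harvested on day 1. Lysates were resolved by SDS-PAGE, immunoblotted (primary antibody overnight at 4 °C, HRP secondary) and quantified by densitometry normalized to actin.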

Data set [16] has as its system Mus musculus. The data set is described as follows: Antiobesity activity in high fat diet-induced obese C57BL/6J mouse model assessed as blood urea nitrogen level at 20 mg/kg, ip administered for every other days for 6 weeks by auto-analyzer method (reference value: 14.6 +/- 1.4 mM). It is filed as functional.
Data set [17] concerns Mus musculus. In words: Antiobesity activity in high fat diet-induced obese C57BL/6J mouse model assessed as glucose level at 20 mg/kg, ip administered for every other days for 6 weeks by auto-analyzer method (reference value: 11.8 +/- 1.3 mM). The class given is functional. The essentials: as §2
The test system of data set [18] is C2C12. In words: Activation of AMPK pathway in mouse C2C12 cells assessed as increase in glucose uptake at 1 uM after 6 hrs by 2-NBDG/Hoechst 33342 staining based Confocal microscopic method. The settings on record: filed as activator. It is filed as cell-based. Put shortly: as §3
Data set [19] is described as follows: AUC(0 to t) in Sprague-Dawley rat at 2 mg/kg, iv up to 24 hrs by LC-MS/MS analysis. As to conditions: in vivo.

Broadly, the LD50 is the dose at which mortality reaches 50%. The term MRT inf denotes the average time that molecules of a dose stay in the body. By AUC(0-t) is commonly meant the area under the concentration-time curve up to a stated or last time point. Compound `COc1ccc2[nH]c(-c3nc(NCCCCN4CCCC4)c4ccccc4n3)c(C=O)c2c1` showed an LD50 at 1008 h in data set [1] of 500 mg/kg. Besides, the result in the data set with 3T3-L1 [2], in the data set with 3T3-L1 [11], in the data set with C2C12 [12], in the data set on C2C12 [13] and with Mus musculus [14] was Active. In addition, the MRT inf in data set [3] was 5.7 h. In data set [4], the Vd is 40.7 L/kg. Further, the Activity result was “Non-Toxic” with 3T3-L1 [5]; 61.8% in the data set with 3T3-L1 [6]; 14.5 µM in the data set on Mus musculus [7]; 2.2 ng/mL with Mus musculus [10]; 11.5 mM in the data set with Mus musculus [16]; 9.3 mM in the data set on Mus musculus [17]. Moreover, the AUC(0-t) at 24 h in [8] came out at 308 ng·h/mL. Moreover, the result in the data set with 3T3-L1 [9] was inactive. The inhibition result in the data set on 3T3-L1 [15] was “Active”.
Take `CN(C)CCCNc1nc(-c2[nH]c3ccccc3c2C=O)nc2ccccc12`: the result with C2C12 [18] was Active. The compound also came in with an AUC(0-t) at 24 h in data set [19] of 635 ng·h/mL.
